In ChEMBL document CHEMBL4373733, “Reinvestigating the synthesis and efficacy of small benzimidazole derivatives as presequence protease enhancers” (Eur J Med Chem, 2019):
Active and inactive are the calls of the source. The calls are words filed in the database; no cut-off is given here.

Assays:
[1] = target: T1, Presequence protease, mitochondrial (Homo sapiens) (UniProt Q5JRX3); test: Agonist activity at recombinant human N-terminal His6-tagged PreP expressed in Escherichia coli expression system assessed as increase in degradation of substrate V at 0.0001 to 10 uM measured every 30 sec for 10 mins by fluorometry
T1 sequence (whole entry): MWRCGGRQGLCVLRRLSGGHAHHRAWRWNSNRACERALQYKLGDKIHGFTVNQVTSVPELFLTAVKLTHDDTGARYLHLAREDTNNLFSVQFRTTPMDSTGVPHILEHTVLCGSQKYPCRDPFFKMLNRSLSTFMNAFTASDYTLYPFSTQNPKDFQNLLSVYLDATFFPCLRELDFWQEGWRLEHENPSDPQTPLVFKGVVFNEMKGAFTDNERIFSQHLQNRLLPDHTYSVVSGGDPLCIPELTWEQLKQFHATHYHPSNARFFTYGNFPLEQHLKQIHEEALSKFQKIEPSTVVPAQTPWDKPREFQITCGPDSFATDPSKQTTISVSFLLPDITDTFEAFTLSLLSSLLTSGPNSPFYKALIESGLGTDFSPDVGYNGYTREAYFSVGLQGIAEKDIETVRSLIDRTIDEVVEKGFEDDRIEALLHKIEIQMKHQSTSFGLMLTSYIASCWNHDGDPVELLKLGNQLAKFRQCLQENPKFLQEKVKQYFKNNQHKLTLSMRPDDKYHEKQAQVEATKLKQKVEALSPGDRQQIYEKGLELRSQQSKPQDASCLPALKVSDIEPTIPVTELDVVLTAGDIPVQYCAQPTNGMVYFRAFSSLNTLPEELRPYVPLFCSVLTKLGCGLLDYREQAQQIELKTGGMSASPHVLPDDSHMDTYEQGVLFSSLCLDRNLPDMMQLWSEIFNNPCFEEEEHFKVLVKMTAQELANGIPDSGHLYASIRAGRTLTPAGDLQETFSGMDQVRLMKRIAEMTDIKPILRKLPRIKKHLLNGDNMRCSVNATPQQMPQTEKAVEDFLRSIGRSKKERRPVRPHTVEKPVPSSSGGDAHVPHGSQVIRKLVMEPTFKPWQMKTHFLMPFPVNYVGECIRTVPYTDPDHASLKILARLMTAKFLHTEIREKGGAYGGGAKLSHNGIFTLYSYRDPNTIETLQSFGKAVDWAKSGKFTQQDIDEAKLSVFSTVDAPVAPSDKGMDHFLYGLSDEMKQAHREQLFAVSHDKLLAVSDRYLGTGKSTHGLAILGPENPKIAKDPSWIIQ
Summary of the method: (§1)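 hPreP expressed in E. coli at 25 °C (300μM IPTG, 16 h), purified by Ni-NTA, Source Q and Superdex 200, stored at −80 °C. Reaction: 0.1 μg (or 1 μg) hPreP in 20 mM HEPES pH 8.0, 10 mM MgCl₂, with substrate V (0.1 or 1.4 μg), 200 or 250 μl, room temperature (24–26 °C) or 37 °C. Fluorescence ex 320/em 405 nm. Degradation rate averaged over four independent experiments, mean ± SD.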

[2] = substrate: Nc1ccc([N+](=O)[O-])cc1/N=C/c1cc(Br)ccc1O; test: (§2) Agonist activity at recombinant human N-terminal His6-tagged PreP expressed in Escherichia coli expression system assessed as increase in degradation of substrate V by measuring catalytic rate at 0.01 uM measured every 30 sec for 10 mins by fluorometry (reference value: 1.4 +/- 0.1 /min); summary of the method: as §1
[3] = substrate: O=[N+]([O-])c1ccc2nc(-c3cc(Br)ccc3O)n(Cc3cc(Br)ccc3O)c2c1; test: as §2; summary of the method: as §1
[4] = substrate: Nc1ccc([N+](=O)[O-])cc1/N=C/c1cc(Br)ccc1O; test: (§3) Agonist activity at recombinant human N-terminal His6-tagged PreP expressed in Escherichia coli expression system assessed as increase in degradation of substrate V by measuring catalytic rate at 0.1 uM measured every 30 sec for 10 mins by fluorometry (reference value: 1.4 +/- 0.1 /min); summary of the method: as §1
[5] = substrate: O=[N+]([O-])c1ccc2nc(-c3cc(Br)ccc3O)n(Cc3cc(Br)ccc3O)c2c1; test: as §3; summary of the method: as §1
[6] = substrate: Nc1ccc([N+](=O)[O-])cc1/N=C/c1cc(Br)ccc1O; test: (§4) Agonist activity at recombinant human N-terminal His6-tagged PreP expressed in Escherichia coli expression system assessed as increase in degradation of substrate V by measuring catalytic rate at 1 uM measured every 30 sec for 10 mins by fluorometry (reference value: 1.4 +/- 0.1 /min); summary of the method: as §1
[7] = substrate: O=[N+]([O-])c1ccc2nc(-c3cc(Br)ccc3O)n(Cc3cc(Br)ccc3O)c2c1; test: as §4; summary of the method: as §1
[8] = substrate: O=[N+]([O-])c1ccc2nc(-c3cc(Br)ccc3O)n(Cc3cc(Br)ccc3O)c2c1; test: Agonist activity at recombinant human N-terminal His6-tagged PreP expressed in Escherichia coli expression system assessed as increase in degradation of substrate V by measuring catalytic rate at 10 uM measured every 30 sec for 10 mins by fluorometry (reference value: 1.4 +/- 0.1 /min); summary of the method: as §1
[9] = target: Presequence protease, mitochondrial (Homo sapiens) (UniProt Q5JRX3); test: Agonist activity at recombinant human N-terminal His6-tagged PreP expressed in Escherichia coli expression system assessed as increase in degradation of substrate V by measuring catalytic rate at 10 uM measured every 30 sec for 10 mins by fluorometry (reference value: 1.4 +/- 0.1 /min)

In the case of `O=[N+]([O-])c1ccc2[nH]c(-c3cc(Br)ccc3O)nc2c1`, the Activity [1] is reported as “inactive”.

In the case of `Nc1ccc([N+](=O)[O-])cc1/N=C/c1cc(Br)ccc1O`, the Activity [1] is reported as “inactive”.

For `O=[N+]([O-])c1ccc2nc(-c3cc(Br)ccc3O)n(Cc3cc(Br)ccc3O)c2c1`, the Activity [1] was “inactive”.

B1: Presequence protease, mitochondrial (Homo sapiens), Q5JRX3 (protein)
chain: T1 sequence (whole entry)
In the case of B1, the kcat [2] is reported as 0.0233 s⁻¹, the kcat [3] is reported as 0.0183 s⁻¹ and the kcat [4] is reported as 0.02 s⁻¹. It also gave a kcat [5] of 0.02 s⁻¹, a kcat [6] of 0.0217 s⁻¹ and a kcat [7] of 0.0217 s⁻¹. The kcat [8] was 0.0233 s⁻¹ and the kcat [9] was 0.0217 s⁻¹.
